Test results taken from ChEMBL document CHEMBL1944539, “Design, synthesis, and biological evaluation of potent quinoline and pyrroloquinoline ammosamide analogues as inhibitors of quinone reductase 2” (J Med Chem, 2012).
pIC50: −log10 of the molar value. The source made the active and inactive calls. The calls are words filed in the database; no cut-off is given here.

Assays:
SF-539 = experiment: Cytotoxicity against human SF539 cells assessed as cell growth at 10 uM; assay type: cell-based; conditions: sf-539, 10 µM
Summary of the method: (§1)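 Cells exposed to compound at a single concentration; read-out is growth percent relative to untreated control cultures.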

[1] = biological target: T1, Ribosyldihydronicotinamide dehydrogenase [quinone] (Homo sapiens) (UniProt P16083); experiment: Inhibition of human quinone reductase 2 using NMeH as substrate by MTT assay relative to control
T1 sequence (whole entry): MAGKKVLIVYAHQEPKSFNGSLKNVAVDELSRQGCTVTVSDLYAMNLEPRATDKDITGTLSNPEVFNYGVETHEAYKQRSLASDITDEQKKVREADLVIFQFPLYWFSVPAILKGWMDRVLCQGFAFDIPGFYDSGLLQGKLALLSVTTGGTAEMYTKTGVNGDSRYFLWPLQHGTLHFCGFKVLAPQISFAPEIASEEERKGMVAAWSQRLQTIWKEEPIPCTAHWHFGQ

DU-145 = experiment: Cytotoxicity against human DU145 cells assessed as cell growth at 10 uM; assay type: cell-based; conditions: du-145, 10 µM; summary of the method: as §1
MCF7 = experiment: Cytotoxicity against human MCF7 cells assessed as cell growth at 10 uM; assay type: cell-based; conditions: mcf7, 10 µM; summary of the method: as §1
UACC-62 = experiment: Cytotoxicity against human UACC62 cells assessed as cell growth at 10 uM; assay type: cell-based; conditions: uacc-62, 10 µM; summary of the method: as §1
[2] = biological target: T2, Ribosyldihydronicotinamide dehydrogenase [quinone] (Homo sapiens, UniProt P16083); experiment: (§2) Inhibition of human quinone reductase 2 using NMeH as substrate by MTT assay
T2 sequence (P16083 whole entry): T1 sequence (whole entry)
Summary of the method: (§3)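 Human QR2 (12 nM) with 25 μM NMeH and 200 μM MTT in 100 mM NaCl, 50 mM Tris pH 7.5, 0.1% Triton X-100, 23 °C; reactions started by enzyme. Formazan formation read at 612 nm; initial rates from ε 11,300 M-1cm-1. Inhibitor at varying concentrations, triplicate; IC50 from % inhibition versus zero-inhibitor control.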

SN12C = experiment: Cytotoxicity against human SN12C cells assessed as cell growth at 10 uM; assay type: cell-based; summary of the method: as §1
HCT-116 = experiment: Cytotoxicity against human HCT116 cells assessed as cell growth at 10 uM; assay type: cell-based; conditions: hct-116, 10 µM; summary of the method: as §1
OVCAR-3 = experiment: Cytotoxicity against human OVCAR3 cells assessed as cell growth at 10 uM; assay type: cell-based; conditions: ovcar-3, 10 µM; summary of the method: as §1
HOP-62 = experiment: Cytotoxicity against human HOP62 cells assessed as cell growth at 10 uM; assay type: cell-based; conditions: hop-62, 10 µM; summary of the method: as §1
[3] = biological target: T1, Ribosyldihydronicotinamide dehydrogenase [quinone] (Homo sapiens); experiment: as §2; summary of the method: as §3
[4] = biological target: T1, Ribosyldihydronicotinamide dehydrogenase [quinone] (Homo sapiens); experiment: Ratio of IC50 for ammosamide B to compound IC50 for human quinone reductase 2 using NMeH as substrate by MTT assay

For `CN1C(=O)c2cc(C(=O)NCc3ccccc3)nc3c(Cl)cc(Cl)c1c23`, which Activity (SF-539) is on record?
Its Activity is 97.49%.

And the Imax [1]?
Its Imax is 44.8%.

And the Activity (DU-145)?
Its Activity is 104.81%.

And the Activity (MCF7)?
Its Activity is 95.79%.

What about the Activity (UACC-62) of the same molecule?
The Activity was 101.93%.

And the pIC50 [2]?
The pIC50 was 5.11.

And the Activity (SN12C)?
The Activity was 107.48%.

And the Activity (HCT-116)?
Its Activity is 103.06%.

What about the Activity (OVCAR-3) of the same molecule?
The Activity was 103.52%.

What about the Activity (HOP-62) of the same molecule?
Its Activity is 113.2%.

For `COC(=O)c1cc(C(=O)OC)c2c(Cl)cc(NC(C)=O)cc2n1`, which Activity (SF-539) is on record?
Its Activity is 109.23%.

And the Activity (DU-145)?
The Activity was 112.18%.

And the Activity (MCF7)?
Its Activity is 100.11%.

What about the Activity (UACC-62) of the same molecule?
Its Activity is 112.51%.

What about the pIC50 [2] of the same molecule?
The pIC50 was < 4.00.

What about the Activity (SN12C) of the same molecule?
The Activity was 109.64%.

What about the Activity (HCT-116) of the same molecule?
Its Activity is 103.44%.

What about the Activity (OVCAR-3) of the same molecule?
Its Activity is 124.69%.

What about the Activity (HOP-62) of the same molecule?
The Activity was 112.21%.

`COC(=O)c1cc(C(=O)OC)c2c(Cl)cc(N)cc2n1` was tested. Which Activity (SF-539) did it give?
The Activity was 117.31%.

What about the Imax [1] of the same molecule?
The Imax was 87.9%.

What about the Activity (DU-145) of the same molecule?
Its Activity is 108.11%.

What about the Activity (MCF7) of the same molecule?
Its Activity is 105.75%.

And the Activity (UACC-62)?
Its Activity is 101.7%.

And the pIC50 [2]?
Its pIC50 is 5.48.

And the Activity (SN12C)?
Its Activity is 102.78%.

And the Activity (HCT-116)?
The Activity was 108.2%.

What about the Activity (OVCAR-3) of the same molecule?
Its Activity is 106.32%.

What about the Activity (HOP-62) of the same molecule?
Its Activity is 108.99%.

Which Imax [1] does the source give for `COC(=O)c1cc(C(=O)OC)c2c(N)c(Cl)cc(Cl)c2n1` here?
Its Imax is 36.6%.

And the pIC50 [2]?
The pIC50 was 4.66.

`COC(=O)c1cc(C(N)=O)nc2cc(N)c(N)c(Cl)c12` was tested. Which Imax [1] did it give?
The Imax was 89.7%.

And the pIC50 [2]?
The pIC50 was 6.82.

How did the inhibition [3] turn out when `COC(=O)C1CC(O)(C(=O)OC)c2c(N)c(Cl)cc(Cl)c2N1` (centres undefined) was run?
Its inhibition is “inactive”.

What does the source list for `COC(=O)c1cc(C(=O)OC)c2c(Cl)cc(N(C)C)cc2n1`?
Activity (SF-539): 100.61%; Imax [1]: 92.2%; Activity (DU-145): 138.91%; Activity (MCF7): 78.61%; Activity (UACC-62): 109.82%; pIC50 [2]: 5.40; Activity (SN12C): 113.39%; Activity (HCT-116): 104.18%; Activity (OVCAR-3): 115.27%; Activity (HOP-62): 114.23%

With `CN1C(=O)c2cc(C(N)=O)nc3c(N)c(Cl)c(N)c1c23` [AMMOSAMIDE B] as the molecule, how does the Activity (SF-539) read?
Its Activity is 88.22%.

And the Imax [1]?
Its Imax is 90.3%.

And the Activity (DU-145)?
The Activity was 114.59%.

What about the Activity (MCF7) of the same molecule?
Its Activity is 98.04%.

What about the Activity (UACC-62) of the same molecule?
The Activity was 100.09%.

What about the pIC50 [2] of the same molecule?
Its pIC50 is 7.21.

And the Activity (SN12C)?
Its Activity is 98.89%.

And the Activity (HCT-116)?
The Activity was 101.05%.

And the Activity (OVCAR-3)?
Its Activity is 115.24%.

What about the Activity (HOP-62) of the same molecule?
The Activity was 96.95%.

`COC(=O)c1cc(C(N)=O)nc2cc(N)c(I)cc12` was tested. Which Imax [1] did it give?
The Imax was 83.9%.

What about the pIC50 [2] of the same molecule?
Its pIC50 is 5.82.

Which Activity (SF-539) does the source give for `CN1C(=O)c2cc(C(N)=O)nc3c(Cl)cc(Cl)c1c23` here?
The Activity was 104.34%.

And the Imax [1]?
Its Imax is 46.3%.

And the Activity (DU-145)?
Its Activity is 97.82%.

What about the Activity (MCF7) of the same molecule?
The Activity was 96.11%.

What about the Activity (UACC-62) of the same molecule?
Its Activity is 90.84%.

And the pIC50 [2]?
The pIC50 was 5.24.

What about the Activity (SN12C) of the same molecule?
Its Activity is 101.49%.

And the Activity (HCT-116)?
The Activity was 107%.

And the Activity (OVCAR-3)?
Its Activity is 108.21%.

What about the Activity (HOP-62) of the same molecule?
The Activity was 105.32%.

Which Activity (SF-539) does the source give for `CN(C)C(=O)c1cc2c3c(c(Cl)cc(Cl)c3n1)N(C)C2=O` here?
The Activity was 101.43%.

And the Imax [1]?
Its Imax is 31.5%.

What about the Activity (DU-145) of the same molecule?
Its Activity is 127.34%.

And the Activity (MCF7)?
The Activity was 122.71%.

And the Activity (UACC-62)?
Its Activity is 110.63%.

And the pIC50 [2]?
The pIC50 was 4.60.

And the Activity (SN12C)?
The Activity was 106.07%.

And the Activity (HCT-116)?
Its Activity is 102.47%.

What about the Activity (OVCAR-3) of the same molecule?
The Activity was 126.09%.

What about the Activity (HOP-62) of the same molecule?
Its Activity is 118.26%.

For `COC(=O)c1cc2c3c(n1)C(=O)C(=O)C(Cl)=C3N(C)C2=O`, which Activity (SF-539) is on record?
The Activity was 106.99%.

What about the Activity (DU-145) of the same molecule?
Its Activity is 112.19%.

What about the Activity (MCF7) of the same molecule?
Its Activity is 94.99%.

What about the Activity (UACC-62) of the same molecule?
Its Activity is 96.96%.

What about the Activity (SN12C) of the same molecule?
The Activity was 102.66%.

What about the Activity (HCT-116) of the same molecule?
Its Activity is 104.56%.

What about the Activity (OVCAR-3) of the same molecule?
Its Activity is 123.43%.

And the Activity (HOP-62)?
The Activity was 110.6%.

What does the source list for `COC(=O)c1cc(C(N)=O)nc2cc(N(C)C)cc(Cl)c12`?
Imax [1]: 80.5%; pIC50 [2]: 5.80

What does the source list for `COC(=O)c1cc(C(N)=O)nc2cc(NC(C)=O)cc(Cl)c12`?
Activity (SF-539): 107.48%; Imax [1]: 96%; Activity (DU-145): 124.6%; Activity (MCF7): 89.58%; Activity (UACC-62): 108.54%; pIC50 [2]: 5.05; Activity (SN12C): 109%; Activity (HCT-116): 104.18%; Activity (OVCAR-3): 120.2%; Activity (HOP-62): 103.41%

With `CNc1c(Cl)c(N)c2c3c(cc(C(N)=O)nc13)C(=O)N2C` as the molecule, how does the Imax [1] read?
Its Imax is 102%.

What about the pIC50 [2] of the same molecule?
Its pIC50 is 8.39.

And the Ratio IC50 [4]?
Its Ratio IC50 is > 10.

What does the source list for `NC(=O)c1cc(C(N)=O)c2cc(I)c(N)cc2n1`?
Imax [1]: 64%; pIC50 [2]: 5.82

With `COC(=O)c1cc(C(=O)OC)c2c(Cl)cc(N)c(Cl)c2n1` as the molecule, how does the Activity (SF-539) read?
The Activity was 99.06%.

And the Imax [1]?
Its Imax is 91.1%.

And the Activity (DU-145)?
The Activity was 108.85%.

What about the Activity (MCF7) of the same molecule?
Its Activity is 100.27%.

And the Activity (UACC-62)?
The Activity was 97.93%.

What about the pIC50 [2] of the same molecule?
The pIC50 was 5.25.

What about the Activity (SN12C) of the same molecule?
The Activity was 99.49%.

What about the Activity (HCT-116) of the same molecule?
The Activity was 100.36%.

What about the Activity (OVCAR-3) of the same molecule?
The Activity was 109.55%.

And the Activity (HOP-62)?
The Activity was 104.53%.

Which results are given for `COC(=O)c1cc(C(N)=O)nc2cc(N)cc(Cl)c12`?
Activity (SF-539): 104.82%; Imax [1]: 75.5%; Activity (DU-145): 105.75%; Activity (MCF7): 97.23%; Activity (UACC-62): 102.96%; pIC50 [2]: 5.96; Activity (SN12C): 102.63%; Activity (HCT-116): 98.84%; Activity (OVCAR-3): 110.07%; Activity (HOP-62): 109.87%

Which inhibition [3] does the source give for `COC(=O)C1CC2(O)C(=O)Nc3c(Cl)cc(Cl)c(c32)N1` (centres undefined) here?
The inhibition was “inactive”.

How did the Imax [1] turn out when `COC(=O)c1cc(C(=O)OC)c2c(Cl)c(N)c(N)cc2n1` was run?
Its Imax is 85.7%.

What about the pIC50 [2] of the same molecule?
Its pIC50 is 6.62.
